A selection: hits, their analogues and other compounds. The true share with any hit is near 2.3%.
TRPC4 agonist = opens the mouse TRPC4 cation channel; actives 0.49% (n = 310,000); AID 2237; B-score at 10 µM; Q9QUQ5; HEK293 TRPC4beta/mu-opioid, Fluo4 calcium fluorescence; stronger effect = higher value;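 active means B-score above 5 SD of library B-scores, and initial fluorescence ratio not above library mean plus 5 SD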;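 further: positive B-score marks a calcium rise read as TRPC4 activation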
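Assay system: HEK293 stable line with TRPC4beta plus mu-opioid receptor. Times: dye 45 min RT, read 110 s. Measured by: kinetic Fluo4 calcium fluorescence. Measure: B score of integrated ratio. Controls: assay buffer as low control, maximal DAMGO as high control.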
TRPC4 inh = TRPC4 (mouse) channel inhibition; HEK293 TRPC4beta/mu-opioid, DAMGO-evoked Fluo4 calcium flux; stronger effect = lower value; B-score at 10 µM; actives 0.39% (n = 300,000); Q9QUQ5;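 active means B-score over 3 SD under the library average, no early fluorescence shift, positive overall ratio signal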
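Assay system: HEK293 cells with stable TRPC4beta plus mu-opioid receptor expression. Dosing: single dose. Measured by: Fluo4 Ca2+ flux fluorescence. Also added: DAMGO in two steps, submaximal then maximal. Read-out: B score from integrated Fluo4 fluorescence ratio.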
TRPC6 inh = blocks the mouse TRPC6 cation channel; actives 1.1% (n = 310,000); HEK293-TRPC6, membrane potential dye, ACh-evoked depolarization; stronger effect = lower value; Q61143; AID 2553; B-score at 10 µM;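 active means B-score under library mean minus 3 SD, initial fluorescence not abnormally high, positive integrated signal ratio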;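 further: B-score derived from integrated fluorescence ratio over the kinetic read; more negative B-score means stronger inhibition of depolarization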
TRPC6 act = activates the mouse TRPC6 cation channel; Q61143; HEK293-TRPC6 membrane potential dye fluorescence; stronger effect = higher value; B-score at 10 µM; actives 0.13% (n = 310,000); AID 2550;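 active means B-score of the integrated fluorescence ratio above library mean plus 3 SD, and starting fluorescence ratio within library mean plus 5 SD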;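 further: higher score means more depolarization so channel activation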
TRPC4 potent = allosteric potentiators of mouse TRPC4 channel; Q9QUQ5; HEK293 TRPC4beta/mu-opioid, DAMGO EC20, Fluo-4 Ca2+ flux; stronger effect = higher value; B-score at 10 µM; actives 0.42% (n = 310,000); AID 2227;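 active means B-score of calcium response area above 5 SD of library B-scores, with initial fluorescence ratio within 5 SD of library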;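 further: B-score of integrated fluorescence ratio over time as area under calcium response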
An asterisk follows results filed as active; i = inactive.

SMILES	TRPC4 agonist	TRPC4 inh	TRPC6 inh	TRPC6 act	TRPC4 potent
O=[N+]([O-])c1ccc(/C=N/Nc2nc(N3CCCCCC3)nc(N3CCCCCC3)n2)o1	i	i	i	i	32*
COc1ccc(CN(C)CC(=O)NC2CCCc3ccccc32)cc1OC (stereo not given)	i	i	i	i	i
Cc1nc2ccccc2n1CC(O)COc1ccccc1Cl (stereo not given)	i	-7*	i	i	i
CCN1CCN(c2ccc(S(=O)(=O)N3CCCCC3)cc2NC(=O)COc2ccc(Cl)cc2)CC1	i	i	i	i	i
CNCCCOc1ccc(C)cc1Br	i	i	i	i	14*
O=[N+]([O-])c1cc(Cl)ccc1N1CCCCC1	i	i	i	i	i
O=C(NC(=S)NNC(=O)c1cccs1)c1ccc(Br)o1	180*	i	i	i	i
COc1ccc(C(CNCC(O)COc2c(C)ccc(C)c2C)N(C)C)cc1 (stereo not given)	68*	i	i	i	i
Cc1ccc(C)c2[nH]c(=O)c(CN(CC3CCCO3)C(=S)NCc3ccco3)cc12 (stereo not given)	i	-6*	i	i	i
CCN1CCN(c2ccc(S(=O)(=O)N3CCOCC3)cc2NC(=O)/C=C/c2ccc(OC)cc2OC)CC1	101*	i	i	i	i
O=C(Nc1ccc(F)cc1F)c1cc(-c2ccco2)on1	i	i	i	i	i
Cc1cc(N2CCCCC2)nc(NCc2ccccc2)n1	47*	i	i	i	12*
O=c1c2ccccc2nc(COc2ccccc2)n1/N=C/c1cc([N+](=O)[O-])ccc1O	i	i	i	i	27*
Cc1cccnc1NC(=O)CCNC(=O)c1ccccc1Cl	i	i	i	i	i
CN(C)CCN(C(=O)c1ccc2c(c1)CCCC2)c1nc2cc3c(cc2s1)OCCO3	i	i	i	i	i
CC(Oc1ccc(C(=O)c2ccccc2)cc1)C(=O)Nc1ccc(S(N)(=O)=O)cc1 (stereo not given)	58*	i	i	i	i
CCCCCCCC[n+]1cccc2c3ccccc3ccc21	i	-6*	i	i	i
O=C(Cn1cncn1)N/N=C/c1cccnc1	i	i	i	i	i
CCCCOc1ccc(CSCCN=C(N)N)cc1	i	-6*	i	i	i
CC(=O)C(C(C)=O)c1cc(NS(=O)(=O)c2ccccc2)ccc1NS(=O)(=O)c1ccccc1	47*	i	i	i	i
CCOc1c(Cl)cc(CNCC(C)C)cc1OC	i	i	i	i	i
CN1CCN(Cc2cccc(Oc3ccc(Cl)cc3)c2)CC1	i	i	i	i	19*
Cc1cc([N+](=O)[O-])ccc1NCc1ccccc1	i	-7*	i	i	i
CCOC(=O)N1CCC(c2cc(=O)n3[nH]cc(C(=O)OC)c3n2)CC1	i	i	i	i	i
Cc1cc(F)ccc1S(=O)(=O)N1CCCOC1CNC(=O)C(=O)NC1CCCC1 (stereo not given)	i	i	i	i	i
SMILES	TRPC4 agonist	TRPC4 inh	TRPC6 inh	TRPC6 act	TRPC4 potent
CC(OC(=O)c1cccs1)C(=O)NCC1CCCO1 (stereo not given)	i	i	i	i	i
CCN1CCCC1CNC(=O)c1ccccc1Cl (stereo not given)	i	i	i	i	i
CC(C)N(CCCNC(=O)c1ccc(CS(=O)(=O)c2c(Cl)cccc2Cl)o1)Cc1ccccc1	i	i	i	i	i
O=C(CCCn1c(=O)[nH]c2ccccc2c1=O)NC1CCCCCC1	i	i	i	i	i
O=C(/C=C/c1ccccc1)N1CCC(N2CCC(C(=O)N3CCOCC3)CC2)CC1	i	i	i	i	i
COc1cccc2cc(C(=O)NCCc3c[nH]c4ccccc34)c(=O)oc12	i	i	i	i	i
C=CCN(CC=C)CCOc1ccc2ccccc2c1	i	i	i	i	i
COc1cccc(C(=O)N[C@@H](C)C(=O)N2CCC3(CC2)NCCc2[nH]cnc23)c1	i	i	i	i	i
COc1ccc2c(C)cc(N3CCCCCC3)nc2c1	i	-10*	i	i	i
CCOC(=O)c1c(NC(=O)C(C)Sc2nnc(C)c(=O)[nH]2)sc2c1CCCC2 (stereo not given)	i	-6*	i	i	i
O=C(Nc1ccc(S(=O)(=O)Nc2cnc3ccccc3n2)cc1)c1cc(F)c(F)cc1Cl	i	i	i	i	i
